According to ChEMBL document CHEMBL1148546, “3-Arylpiperazinylethyl-1H-pyrrolo[2,3-d]pyrimidine-2,4(3H,7H)-dione derivatives as novel, high-affinity and selective alpha(1)-adrenoceptor ligands” (Bioorg Med Chem Lett, 2006):

Experiments:
[1] = biological target: T1, Alpha-1A adrenergic receptor (Rattus norvegicus) (UniProt P43140); assay: Antagonistic activity at ADRA1A in isolated rat prostatic vas deferens; format: functional, tissue-based
T1 sequence (whole entry): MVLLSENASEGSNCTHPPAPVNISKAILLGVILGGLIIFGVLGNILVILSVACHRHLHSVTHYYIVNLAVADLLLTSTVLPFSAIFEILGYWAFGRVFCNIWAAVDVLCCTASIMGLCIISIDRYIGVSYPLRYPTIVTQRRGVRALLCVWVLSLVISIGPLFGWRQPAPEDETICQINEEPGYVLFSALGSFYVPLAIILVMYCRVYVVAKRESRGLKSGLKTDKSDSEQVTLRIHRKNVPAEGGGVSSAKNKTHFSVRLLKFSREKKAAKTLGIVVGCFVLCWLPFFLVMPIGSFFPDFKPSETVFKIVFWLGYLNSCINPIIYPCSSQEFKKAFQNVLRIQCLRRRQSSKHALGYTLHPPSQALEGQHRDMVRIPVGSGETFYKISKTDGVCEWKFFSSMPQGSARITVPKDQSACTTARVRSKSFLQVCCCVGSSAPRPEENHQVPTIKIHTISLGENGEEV
In short: (§1)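 Antagonism in isolated rat tissues: prostatic vas deferens (α1A), spleen (α1B), thoracic aorta (α1D). Each compound tested at a single concentration, and each concentration was investigated at least four times. pKb was calculated by the van Rossum method. pA2 was derived from Arunlakshana–Schild plots. WB4101 was used as the standard.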

D(1A) dopamine receptor = D(1A) dopamine receptor (Homo sapiens, UniProt P21728); assay: Binding affinity to dopamine D1 receptor
Sequence of D(1A) dopamine receptor (P21728 whole entry): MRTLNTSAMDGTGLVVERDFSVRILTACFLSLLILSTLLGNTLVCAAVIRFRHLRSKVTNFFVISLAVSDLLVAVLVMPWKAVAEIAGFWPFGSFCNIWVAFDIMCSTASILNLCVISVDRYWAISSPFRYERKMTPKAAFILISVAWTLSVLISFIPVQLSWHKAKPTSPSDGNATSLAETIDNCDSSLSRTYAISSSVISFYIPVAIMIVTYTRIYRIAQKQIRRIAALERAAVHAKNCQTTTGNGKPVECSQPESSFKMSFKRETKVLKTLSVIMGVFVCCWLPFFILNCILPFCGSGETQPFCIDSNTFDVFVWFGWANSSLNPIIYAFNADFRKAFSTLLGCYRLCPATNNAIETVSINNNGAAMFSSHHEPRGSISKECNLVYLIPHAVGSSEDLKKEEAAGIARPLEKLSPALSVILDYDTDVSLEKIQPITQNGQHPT

[2] = biological target: T2, Alpha-1D adrenergic receptor (Rattus norvegicus) (UniProt P23944); assay: Antagonistic activity at ADRA1D in rat thoracic aorta; format: functional, tissue-based; in short: as §1
T2 sequence (whole entry): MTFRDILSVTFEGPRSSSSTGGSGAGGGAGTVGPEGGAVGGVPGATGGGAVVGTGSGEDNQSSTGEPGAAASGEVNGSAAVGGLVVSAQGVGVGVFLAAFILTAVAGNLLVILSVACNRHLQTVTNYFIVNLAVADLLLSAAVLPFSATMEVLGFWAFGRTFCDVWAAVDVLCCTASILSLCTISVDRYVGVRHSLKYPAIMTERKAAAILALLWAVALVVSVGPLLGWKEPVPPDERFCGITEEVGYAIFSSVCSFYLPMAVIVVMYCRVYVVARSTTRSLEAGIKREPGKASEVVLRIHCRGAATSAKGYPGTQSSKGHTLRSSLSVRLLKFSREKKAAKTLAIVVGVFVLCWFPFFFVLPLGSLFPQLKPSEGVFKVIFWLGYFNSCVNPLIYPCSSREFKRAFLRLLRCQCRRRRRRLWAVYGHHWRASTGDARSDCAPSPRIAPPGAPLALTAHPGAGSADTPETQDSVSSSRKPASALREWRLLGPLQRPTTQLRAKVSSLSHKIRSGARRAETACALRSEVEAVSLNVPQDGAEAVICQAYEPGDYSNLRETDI

[3] = biological target: Alpha adrenergic receptor 1A and 1D (Rattus norvegicus) (UniProt P23944+P43140); assay: Selectivity for ADRA1D over ADRA1A; format: protein assay
In short: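 Subtype selectivity is the antilog of the difference between the pKb values at α1A, α1B and α1D, measured in isolated rat prostatic vas deferens, spleen and thoracic aorta.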

Compound	pKb [1]	Ki (D(1A) dopamine receptor) [nM]	pKb [2]	Ratio pKb [3]
Cc1ccc(-c2cc3c(=O)n(CCN4CCN(c5ccccc5Cl)CC4)c(=O)[nH]c3[nH]2)cc1	7.25	389	7.78	3
Cc1ccc(-c2cc3[nH]c(=O)n(CCN4CCN(c5ccccc5Cl)CC4)c(=O)c3[nH]2)cc1	6.72	> 10000	6.44	0.5
O=c1[nH]c2[nH]c(-c3ccc(Cl)cc3)cc2c(=O)n1CCN1CCN(c2ccccc2Cl)CC1	6.41	544	7.66	18
COc1ccc(-c2cc3c(=O)n(CCN4CCN(c5ccccc5Cl)CC4)c(=O)[nH]c3[nH]2)cc1	7.48	272	7.69	2
